Reference: ChEMBL document CHEMBL3351594, “Cytotoxic dimeric epipolythiodiketopiperazines from the ascomycetous fungus Preussia typharum” (J Nat Prod, 2014)
Calls of active or inactive are those of the source. The rule behind the calls is not given here.

Experiments:
[1] = Cytotoxicity against human UACC257 cells by SRB method; format: functional
In short: (§1)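 NCI-60 in vitro screen panel of human tumor lines; GI50 (molar concentration giving 50% growth inhibition) and TGI (total growth inhibition) taken from dose–response data.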

[2] = Cytotoxicity against human NCI-ADR-RES cells by SRB method; format: functional
In short: (§2)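 NCI-60 in vitro drug screening panel. Values are the molar concentrations giving 50% growth inhibition (GI50) and total growth inhibition (TGI).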

SK-MEL-28 = assay: Cytotoxicity against human SK-MEL-28 cells by SRB method; format: functional; in short: as §2
SK-OV-3 = assay: Resistance ratio of GI50 for human P-gp expressing SKOV3-M6/6 cells to GI50 for human SKOV3 cells; format: functional
In short: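 SRB assay in SK-OV-3 and its P-gp/MDR1 single-cell clone SK-OV-3/MDR-1-6/6; GI50 from percent growth dose–response curves, n = 3 or 4 independent experiments; relative resistance taken as ratio of GI50 in the MDR line to parental.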

HeLa = assay: Inhibition of Histone-lysine N-methyltransferase Su(var)3-9 in human HeLa cells assessed as high H3K9me3 expression at 200 nM after 1 to 24 hrs by immunoblotting analysis; format: cell-based
In short: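 HeLa cells treated with vehicle or 200 nM for 1–24 h; log-phase cells lysed with protease inhibitors, equal protein by SDS-PAGE, PVDF transfer, probed for H3K9me3 and actin, ECL detection.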

[3] = Cytotoxicity against human UACC62 cells by SRB method; format: functional; in short: as §1
A549 = assay: Cytotoxicity against human A549 cells by SRB method; format: functional; in short: as §2
HOP-62 = assay: Cytotoxicity against human HOP62 cells by SRB method; format: functional; in short: as §2
[4] = Cytotoxicity against human UACC62 cells assessed as inhibition of colony formation at 5 nM incubated for 4 hrs followed by compound washout measured after 14 days relative to vehicle-treated control; format: functional; settings: UACC-62
In short: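 Clonogenic test: 600 UACC-62 cells (RPMI1640, 10% FBS, gentamicin) adhered, exposed 4 h to vehicle (DMSO) or compound, washed with DPBS, fresh medium, grown 14 days; fixed, 0.5% crystal violet in 10% methanol, colonies counted; duplicate/triplicate, n = 2–4 experiments; one-way ANOVA with Dunnett's vs vehicle.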

[5] = read-out: LC50 (the source's name)

Compound `CC(C)[C@@]12SS[C@]3(C(=O)N1C)[C@@H](O)[C@]1(C45c6ccccc6N[C@H]4N4C(=O)[C@@]6(CO)SS[C@@]4(C(=O)N6C)[C@H]5O)c4ccccc4N[C@@H]1N3C2=O` (stereo partly specified) has a GI50 ([1]; UACC-257) of 8.7 nM, a TGI ([1]; UACC-257) of 19.5 nM and a CC50 ([1]; UACC-257, read-out: LC50 (the source's name)) of 43.7 nM. It also gave a GI50 [2] of 33.9 nM, a TGI [2] of 120 nM and a CC50 [2, 5] of 355 nM. It also gave a GI50 (SK-MEL-28) of 12.6 nM, a TGI (SK-MEL-28) of 38 nM and a CC50 (SK-MEL-28; [5]) of 135 nM. The Ratio (SK-OV-3) was 1.7, the inhibition (HeLa) was “inactive” and the GI50 ([3]; UACC-62) was 18.2 nM. The TGI ([3]; UACC-62) was 72.4 nM, the CC50 ([3]; UACC-62, read-out: LC50 (the source's name)) was 295 nM and the GI50 (A549) was 26.3 nM. It also gave a TGI (A549) of 93.3 nM, a CC50 (A549; [5]) of 263 nM and a GI50 (HOP-62) of 11.7 nM. The TGI (HOP-62) was 30.9 nM, the CC50 (HOP-62; [5]) was 110 nM and the inhibition at 0.005 µM [4] was 38%.
